Hits are enriched below; roughly 2% of the tested compounds scored in any of these assays.
APJ antagonist – APJ receptor antagonism; P35414; CHO-K1 APJ beta-arrestin complementation, luminescence; inhibition, % at 20 µM; 330,000 compounds, 0.32% hits; AID 2521;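 active = inhibition above about 40% at 20 µM, limit read from the data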;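 note: cells challenged with 10 nM apelin-13 agonist together with compound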
EBI2 block – antagonists of human EBI2 receptor; EBI2 beta-arrestin recruitment, luminescence, 7a,25-OHC stimulated; inhibition, % at 5 µM; 360,000 compounds, 0.81% hits; in the data active = inhibition above about 38%;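 note: enzyme fragment complementation signal reports receptor beta-arrestin coupling in cells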
Target sequence (P32249 whole entry, looked up, the tested form may be a part): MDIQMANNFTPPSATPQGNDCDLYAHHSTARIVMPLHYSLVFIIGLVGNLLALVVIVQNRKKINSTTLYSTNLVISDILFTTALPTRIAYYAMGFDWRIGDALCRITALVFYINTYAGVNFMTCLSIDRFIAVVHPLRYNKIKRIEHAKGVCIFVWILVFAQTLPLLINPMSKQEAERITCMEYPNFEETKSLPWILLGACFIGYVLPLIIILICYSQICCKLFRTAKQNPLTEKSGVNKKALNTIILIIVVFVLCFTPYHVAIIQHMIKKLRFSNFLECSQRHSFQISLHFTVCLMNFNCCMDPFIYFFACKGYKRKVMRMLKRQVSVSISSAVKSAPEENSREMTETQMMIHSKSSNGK
GAA850 FXN act – frataxin GAA850 promoter activation. HEK293 lucGAA850 FXN promoter luciferase reporter, 24 h; percent of 10 µM SAHA response. activation, % at 6 µM. 360,000 compounds, 0.56% hits;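 active = activation above the average of all compounds screened plus 3 SD, cutoff fixed separately per campaign, cut at about 7.5% in these data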
APJ ag – agonists of human APJ apelin receptor. P35414. CHO-K1 APJ PathHunter beta-arrestin, luminescence; 0% DMSO wells, 100% apelin. activation, % at 20 µM. 330,000 compounds, 0.11% hits;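 active = activation more than six SD over the plate average, tested at 20 µM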
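Assay system: engineered CHO-K1 APJ arrestin reporter cells; Amount: 1000 CHO-K1 reporter cells seeded per well; Dosing: one dose, 20 µM compound, 1% DMSO; Times: compound stimulation 90 min at 25 °C, detection 60 min; Measured by: luminescent beta-gal fragment complementation, chemiluminescent substrate; Read-out: APJ–arrestin association signal; Controls: DMSO vs Apelin-13 10 nM.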
CXCR6 inh – blocks human CXCR6 beta-arrestin recruitment; inhibition, % at 20 µM; AID 602244; 360,000 compounds, 0.36% hits; CHO-K1 PathHunter CXCR6 beta-arrestin, luminescence; in the data active = inhibition above about 34%, passing the limit was not always enough;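 note: antagonist mode with CXCL16 agonist at 10 nM final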
Target sequence (O00574 whole entry, looked up): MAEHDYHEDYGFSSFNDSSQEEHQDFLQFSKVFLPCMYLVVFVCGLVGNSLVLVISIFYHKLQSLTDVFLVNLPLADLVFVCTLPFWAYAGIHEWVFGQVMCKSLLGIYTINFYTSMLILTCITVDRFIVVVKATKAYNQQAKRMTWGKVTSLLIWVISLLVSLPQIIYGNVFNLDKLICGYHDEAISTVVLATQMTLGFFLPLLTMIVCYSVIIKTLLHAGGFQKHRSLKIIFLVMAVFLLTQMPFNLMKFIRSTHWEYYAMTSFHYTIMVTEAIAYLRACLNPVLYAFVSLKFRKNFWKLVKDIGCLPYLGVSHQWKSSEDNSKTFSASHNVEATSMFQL
CCR6 antagonist – blocks CCL20-driven beta-arrestin recruitment at human CCR6 | AID 493098 | 340,000 compounds, 0.49% hits | CHO-K1 CCR6 PathHunter beta-arrestin, luminescence, CCL20-stimulated | P51684 | inhibition, % at 20 µM;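 active = compounds whose inhibition of the agonist-driven luminescence signal at 20 µM reaches about 50%, limit read from the data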;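 note: cells stimulated with CCL20 at 14 nM final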
Large screens that a line does not name were inactive.

Cc1cccc2sc(N(CCCN(C)C)C(=O)c3ccc(S(=O)(=O)N4CCc5ccccc5C4)cc3)nc12	none
CC(C)(C)n1nnnc1C(c1cc2ccccc2o1)N(CCC#N)Cc1ccccc1 (centres undefined)	none (no result: APJ antagonist, GAA850 FXN act, APJ ag, CCR6 antagonist)
O=C(c1cc[n+]([O-])cc1)N1CCCC(N2CCN(c3cccc(C(F)(F)F)c3)CC2)C1 (centres undefined)	none
NC(=O)c1ccsc1NC(=O)COC(=O)/C=C/c1ccc([N+](=O)[O-])cc1	none
CCCCC(CC)CN=C(N)NC(N)=NCCCCCCN=C(N)NC(N)=NCC(CC)CCCC (centres undefined)	CXCR6 inh 90, CCR6 antagonist 79
CCOC(=O)/C=C1\SC(C)C(=O)N1CC(=O)N(CCC#N)c1ccccc1 (centres undefined)	none
CCCCN1C(=O)C(=Nc2cccc3cnccc23)c2ccccc21	CCR6 antagonist 56.5
CN(CCO)c1ccc(C=NNc2ccc([N+](=O)[O-])cc2S(=O)(=O)Nc2ccccc2C(=O)O)cc1	CCR6 antagonist 62.5
C[C@@H](c1ccccc1)N1C[C@H](COCc2ccccc2)Oc2cc(N3CC[C@@H](O)C3)ccc2S1(=O)=O	none (no result: APJ antagonist, GAA850 FXN act, APJ ag, CCR6 antagonist)
CCOC(=O)CN1C(=O)S/C(=C/c2cccc([N+](=O)[O-])c2O)C1=O	CCR6 antagonist 56.0
COc1cc(C(=O)O[C@H]2C/C(C)=C/CC[C@]3(C)O[C@@H]3C(O)C2C(C)C)cc(OC)c1OC (some centres undefined)	none
CC(OC(=O)CCCN=C1NS(=O)(=O)c2ccccc21)C(=O)Nc1ccccc1[N+](=O)[O-] (centres undefined)	none
O=[N+]([O-])c1cc(Cl)cc(/C=N/NC(=S)Nc2ccc(S(=O)(=O)N3CCOCC3)cc2)c1O	CCR6 antagonist 59.9
Cc1cc(NC(=O)CCC(=O)N(Cc2cccs2)C(C)(C)C(=O)NC2CCCCC2)no1	none
COc1ccc(OC)c2c1C(=O)C(Cl)=C(Cl)C2=O	CXCR6 inh 102, CCR6 antagonist 105
O=C(CC(=O)c1cc(Cl)ccc1O)c1ccccc1	none
CCOC(=O)C1=CCC(c2ccc(C#N)cc2)N(S(=O)(=O)c2ccc(C)cc2)C1 (centres undefined)	none (no result: APJ antagonist, GAA850 FXN act, APJ ag, CCR6 antagonist)
COc1ccc(-n2nc(C(=O)NCC(=O)NCc3cccc(F)c3)c3ccccc3c2=O)cc1Cl	none
CCN(CC)c1ccc(/C=C(\C#N)C(=O)c2ccc(Br)cc2)cc1	EBI2 block 45.1 (no result: APJ antagonist, APJ ag)
COc1ccc(N=c2oc3c(OC)cccc3cc2C(=O)NCc2ccco2)cc1OC	none
O=C(N/N=C/c1ccc(O)c([N+](=O)[O-])c1)C(O)(c1ccccc1)c1ccccc1	none
CCCN1C(=O)/C(=C2\SC(=S)N(c3c(C)n(C)n(-c4ccccc4)c3=O)C2=O)c2ccccc21	CCR6 antagonist 50.9 (no result: EBI2 block, GAA850 FXN act, CXCR6 inh)
Cc1ccc(S(=O)(=O)N(CC(=O)c2ccccc2)C(=O)N2CCN(C)CC2)cc1	none
O=C(CSc1nnc(-c2c[nH]c3ccccc23)o1)NCC1CCCO1 (centres undefined)	none
O=[N+]([O-])c1ccc(O)c(/C=N/Nc2ccccn2)c1	EBI2 block 64, CCR6 antagonist 61 (no result: APJ antagonist, APJ ag)
CC(=O)Nc1ccc(C=NNc2ccc(S(=O)(=O)Nc3ccccc3C(=O)O)cc2[N+](=O)[O-])cc1	none
O=C(NCc1cccnc1)c1ccc2sc([C@H]3C[C@H](O)[C@@H](CO)O3)nc2c1	none (no result: APJ antagonist, APJ ag, CCR6 antagonist)
COc1ccc(NC(=O)Cc2ccc(Cl)c(Cl)c2)cn1	none
Cc1ccccc1NC1=C/C(=N\S(=O)(=O)c2cccs2)c2ccccc2C1=O	CCR6 antagonist 56.1
COc1ccc(C(=O)CNc2ccc(C)cc2C)cc1	CXCR6 inh 43, CCR6 antagonist 79
CC1(C)OC(=O)C2=C(C[C@@H](CCOCc3ccccc3)O[C@@H]2c2ccc(F)cc2)O1	none (no result: APJ antagonist, GAA850 FXN act, APJ ag, CCR6 antagonist)
Cc1cccc(C)c1NC(=O)C1(C)CSCC(=O)N1Cc1ccco1 (centres undefined)	none (no result: APJ antagonist, GAA850 FXN act, APJ ag, CXCR6 inh, CCR6 antagonist)
Cc1n[nH]c(=S)n1/N=C/c1ccccc1OCc1ccc(Cl)cc1	GAA850 FXN act 8.3
CC(C)(C)NC(=O)C(CCc1ccccc1)n1c(=O)c(-c2cc3ccccc3[nH]2)nc2ccccc21 (centres undefined)	none (no result: APJ antagonist, GAA850 FXN act, APJ ag, CXCR6 inh, CCR6 antagonist)
O=C(/C=C/c1ccc2c(c1)OCCO2)N1CCN(c2ccc(F)cc2)CC1	EBI2 block 44
C[C@@H](C(=O)NCc1ccccc1)[C@@H]1C[C@@]1(C)[C@@H](NC(=O)OCc1ccccc1)c1ccccc1	none
CN(C(=O)c1cccc(NC(=O)Cc2ccc(NC(=O)C3CCN(C(=O)C4CCC4)CC3)cc2)c1)C1CCC1	none (no result: APJ antagonist, APJ ag)
CC(=NNC(=S)N1CCCCCC1)c1cccc2cccnc12	CCR6 antagonist 90.6 (no result: APJ antagonist, APJ ag)
O=C(C1=C[C@H](c2csc3ccccc23)C[C@H](OCc2ccc(CO)cc2)O1)N1CCN(Cc2ccc3c(c2)OCO3)CC1	EBI2 block 51.2
C/C(=N\NC(=S)Nc1ccc(F)cc1)c1ccc2c(c1)OCCO2	CCR6 antagonist 58
C=C1CC(COc2ccc3c(C)c(Cl)c(=O)oc3c2)(c2ccccc2)OC1=O (centres undefined)	EBI2 block 56.0, CXCR6 inh 37.3 (no result: APJ antagonist, APJ ag)
O=C1c2sc3nc4ccccc4n3c2C(=O)N1c1ccccc1Cl	CXCR6 inh 38
O=[N+]([O-])c1ccc(-c2c(O)c3ccccc3c3nc4ccccc4nc23)cc1	CCR6 antagonist 76
C=C1C(=O)OC2CC1C(OC(C)=O)CC(C)=CCCC(C)=CCCC2(C)O (centres undefined)	EBI2 block 51 (no result: APJ antagonist, APJ ag, CCR6 antagonist)
O=[N+]([O-])c1cnc(Sc2ccncn2)c([N+](=O)[O-])c1	CXCR6 inh 100.2 (no result: APJ antagonist, APJ ag, CCR6 antagonist)
CC(=O)Nc1nc(-c2ccccc2)c(-c2ccccc2)o1	none
CC(C)NC(=O)c1cc(C2CCCCN2C(=O)c2ccc(C#N)cc2)on1 (centres undefined)	none (no result: APJ antagonist, APJ ag, CCR6 antagonist)
COc1cc2nc(C3CCC3)nc(N3CCN(c4ccccn4)CC3)c2cc1OC	EBI2 block 52.5
CN(C)c1ccc(N=Nc2ccccc2C(=O)OCC(=O)NCC2CCCCC2)cc1	CCR6 antagonist 53.6
Cc1nc2c(-c3ccc(Cl)cc3)c(C)[nH]n2c(=O)c1Cc1ccccc1	CXCR6 inh 43
C[C@H]1COc2cccc(N3CCC[C@H]3CO)c2S(=O)(=O)N1	none (no result: APJ antagonist, GAA850 FXN act, APJ ag, CCR6 antagonist)
Cc1ccc(OCC(=O)NNC(=S)NC(=O)C(C)(C)C)c(Br)c1	CCR6 antagonist 59
O=C(O)c1ccc(N2C(=O)/C(=C/c3ccc(-c4ccc([N+](=O)[O-])cc4)o3)C=C2c2ccccc2)cc1	CXCR6 inh 44.8 (no result: CCR6 antagonist)
CC(C)C[C@@H](CN1CCC[C@H]1CN1C(=O)C(=O)NC[C@@H]1Cc1ccc(O)cc1)N1C[C@H](Cc2ccc(O)cc2)N(CC2CCCCCC2)C(=O)C1=O	none (no result: APJ antagonist, GAA850 FXN act, APJ ag, CCR6 antagonist)
CN(C)CCCNc1nc2cc(-c3cnn(Cc4ccccc4)c3)sc2c(=O)n1C	none (no result: APJ antagonist, APJ ag, CCR6 antagonist)
Nc1cc2c3ccccc3ccc2c2ccccc12	none (no result: APJ antagonist, APJ ag)
